Results pooled from the literature.
Each line is one published result; the experiments were not run side by side.
Target: Serine/threonine-protein kinase N1 (PKN1, Homo sapiens, UniProt Q16512)

| Structure (SMILES) | read-out | mode | method | tested at | quantity | value |
| --- | --- | --- | --- | --- | --- | --- |
| CC(C)(C)c1cc(C=C(C#N)C#N)cc(Br)c1O | enzyme activity | inhibitor |  | 0.5 µM | remaining activity | 94.5% |
| Cc1n[nH]c2ccc(-c3cncc(OC[C@@H](N)Cc4c[nH]c5ccccc45)c3)cc12 | enzyme activity | inhibitor |  | 1 µM | activity vs control | -1% |
| Nc1ncc(-c2nc(N3CCOCC3)nc(N3CCOCC3)n2)c(C(F)F)n1 | binding |  | competition with immobilised ligand | 10 µM | remaining binding | 49% |
| O=c1[nH]c2ccccc2n1C1CCN(Cc2ccc(-c3[nH]c4cc5ncnc5cc4nc3-c3ccccc3)cc2)CC1 | cell-free assay |  |  | 0.5 µM | remaining signal | 90.3% |
| Cn1cc(-c2cc(F)cc(N3CCn4c(cc5c4CCCC5)C3=O)c2CO)cc(Nc2ccc(N3CCN(C4COC4)CC3)cn2)c1=O | enzyme activity | inhibitor |  | 0.1 µM | inhibition | 11% |
| N#CC1(c2ccccn2)CCN(Cc2cc(C(=O)O)c(=O)n3ccccc23)CC1 | cell-free assay |  | competition with immobilised ligand | 1 µM | remaining binding | 100% |
| Cc1ccccc1-n1c(Cn2cnc3c(N)ncnc32)nc2cccc(C)c2c1=O | enzyme activity | inhibitor |  | 1 µM | activity vs control | 81% |
| COc1ncccc1-c1cnn2ccc(N3CCN(C(=O)OC(C)C)CC3)nc12 | binding |  | competition with immobilised ligand | 1 µM | remaining binding | 90% |
| O=c1[nH]c2ccc(Cl)cc2c(N[C@@H]2CN3CCC2CC3)c1-c1nc2ccccc2[nH]1 | enzyme activity | inhibitor |  | 1 µM | activity vs control | -1% |
| Cn1cc(-c2cccc(N3CCc4c(sc5c4CC(C)(C)C5)C3=O)c2CO)cc(Nc2ccncn2)c1=O | enzyme activity | inhibitor |  | 1 µM | inhibition | 1% |
| Cn1cncc1[C@@](O)(COc1ccc(C#N)cc1-c1ccc(OC(F)(F)F)cc1)c1ccc(C#N)cc1 | cell-free assay |  | competition with immobilised ligand | 1 µM | remaining binding | 100% |
